Results published in ChEMBL document CHEMBL4308887, “Synthesis and biological evaluation of clovamide analogues with catechol functionality as potent Parkinson's disease agents in vitro and in vivo” (Bioorg Med Chem Lett, 2019).

How the values were obtained:
SH-SY5Y [1] = assay: Neuroprotection against H2O2-induced cell death in human SH-SY5Y cells at 100 uM preincubated for 6 hrs followed by H2O2 addition and measured after 24 hrs by MTT assay relative to control; assay type: functional
In short: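 Human SH-SY5Y neuroblastoma cells pretreated with compound at 100 μM for 6 h, then exposed to 600 μM H₂O₂ for 24 h; viability read by MTT and expressed as protection rate relative to untreated control. DMSO below 0.1% in all groups. Primary single-concentration screen; three independent experiments.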

SH-SY5Y [2] = assay: Neuroprotection against H2O2-induced cell death in human SH-SY5Y cells preincubated for 6 hrs followed by H2O2 addition and measured after 24 hrs by MTT assay; assay type: functional, cell-based
In short: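 Primary screen at 100 μM, then dose-response. SH-SY5Y cells pretreated, then exposed to 600 μM H₂O₂ (the level chosen from a 100–1000 μM, 24 h viability titration). EC₅₀ is the concentration giving 50% of maximal effect. N-acetyl-L-cysteine served as positive control. DMSO below 0.1%. Mean ± S.E.M. of three experiments.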

Row | Compound | Activity (SH-SY5Y [1]) | EC50 (SH-SY5Y [2])
1 | COC(=O)[C@H](Cc1ccccc1)NC(=O)/C=C/c1ccc(O)cc1 | <50% | 
2 | COC(=O)[C@H](Cc1ccc(O)cc1)NC(=O)/C=C/c1ccc(O)c(O)c1 | >50% | 11.3 µM
3 | COC(=O)[C@H](Cc1ccc(O)cc1)NC(=O)/C=C/c1ccc(O)cc1 | <50% | 
4 | COC(=O)[C@H](Cc1ccccc1)NC(=O)/C=C/c1ccccc1 | <50% | 
5 | COC(=O)[C@H](Cc1ccc(O)cc1)NC(=O)/C=C/c1ccccc1 | <50% | 
6 | COC(=O)[C@H](Cc1ccc(O)c(O)c1)NC(=O)/C=C/c1ccc(O)cc1 | >50% | 19.1 µM
7 | COC(=O)[C@H](Cc1ccc(O)c(O)c1)NC(=O)/C=C/c1ccc(O)c(OC)c1 | >50% | 23.8 µM
8 | COC(=O)[C@H](Cc1ccccc1)NC(=O)/C=C/c1ccc(O)c(OC)c1 | <50% | 
9 | COC(=O)[C@H](Cc1ccc(O)cc1)NC(=O)/C=C/c1cccc(O)c1 | <50% | 
10 | COC(=O)[C@H](Cc1ccccc1)NC(=O)/C=C/c1cccc(O)c1 | <50% | 
11 | COC(=O)[C@H](Cc1ccc(O)cc1)NC(=O)/C=C/c1cccc(OC)c1 | <50% | 
12 | COC(=O)[C@H](Cc1ccc(O)c(O)c1)NC(=O)/C=C/c1cccc(O)c1 | >50% | 17.5 µM
13 | CC(=O)N[C@@H](CS)C(=O)O [ACETYLCYSTEINE] |  | 1680 µM
14 | O=C(O)/C=C/c1ccc(O)c(O)c1 [CAFFEIC ACID] |  | 33.8 µM
15 | COC(=O)[C@H](Cc1ccc(O)c(O)c1)NC(=O)/C=C/c1ccc(O)c(O)c1 [N-CAFFEOYL-DOPA METHYL ESTER] | >50% | 15.6 µM
16 | COC(=O)[C@H](Cc1ccc(O)c(O)c1)NC(=O)/C=C/c1ccccc1 [N-CINNAMOYL-DOPA METHYL ESTER] | >50% | 14.3 µM
